In ChEMBL document CHEMBL1129372, “Cyclopent[a]anthraquinones as DNA intercalating agents with covalent bond formation potential: synthesis and biological activity” (J Med Chem, 1996):
Where “and” joins values, the source holds several entries; their conditions need not be identical. Equal entries are not always repeated.

Columns and labels:
[1] = tested on: HL-60; assay: Inhibition of cell growth was studied in human promyelocytic leukemic (HL-60) cells.; type: functional, cell-based
In short: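 HL-60 cells were exposed for 72 h and read by XTT-tetrazolium microculture assay: PMS-XTT incubation for 6 h at 37 °C, absorbance at 450 and 630 nm. Six to seven concentrations were tested. IC50 was derived by median-effect plot.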

[2] = tested on: 833K; assay: Inhibition of cell growth was studied in human teratocarcinoma (833K).; type: functional, cell-based
In short: (§1)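 Monolayer solid-tumor cells were assayed by SRB protein staining using six to seven concentrations. IC50 is the concentration reducing cell density to 50% of control, derived by median-effect plot.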

[3] = tested on: Mus musculus; assay: Anti cancer activity was tested on day 7, in mice bearing Lewis lung adenocarcinoma by injecting 0.4 mg/kg dose of compound intraperitoneally and average tumor volume was calculated.; type: functional; conditions: route intraperitoneal
In short: (§2)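 BDF1 mice given Lewis lung carcinoma subcutaneously (footnote: 4 × 10⁶ cells; methods: 0.2 mL brei). Dosing was ip once daily for 5 days, starting day 3 after inoculation, with drug in DMSO. Controls received DMSO alone: four control mice and three mice per dose. Body weight change, mortality and tumor volume were recorded on days 7, 10 and 14. Tumor volume is given as T/C.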

[4] = tested on: DC3F/AD-II; assay: Inhibition of cell growth was studied in chinese hamster lung cells resistant to actinomycin D (DC-3F/AD-II).; type: functional, cell-based; conditions: Cricetulus griseus; in short: as §1
[5] = tested on: DC3F; assay: Inhibition of cell growth was studied in chinese hamster lung cells (DC-3F); type: functional, cell-based; conditions: Cricetulus griseus; in short: as §1
[6] = tested on: Mus musculus; assay: Anti cancer activity was tested on day10, in mice bearing Lewis lung adenocarcinoma by injecting 0.8 mg/kg dose of compound intraperitoneally and average weight change was reported.; type: functional; conditions: route intraperitoneal; in short: as §2
[7] = tested on: SK-BR-3; assay: Inhibition of cell growth was studied in human mammary adenocarcinoma (SKBR-3).; type: functional, cell-based; in short: as §1
[8] = tested on: Mus musculus; assay: Anti cancer activity was tested on day10, in mice bearing Lewis lung adenocarcinoma by injecting 0.8 mg/kg dose of compound intraperitoneally and average tumor volume was calculated.; type: functional; conditions: route intraperitoneal; in short: as §2
[9] = tested on: Mus musculus; assay: Anti cancer activity was tested on day 14, in mice bearing Lewis lung adenocarcinoma by injecting 0.8 mg/kg dose of compound intraperitoneally and average weight change was reported.; type: functional; conditions: route intraperitoneal; in short: as §2
[10] = tested on: Mus musculus; assay: Anti cancer activity was tested on day10, in mice bearing Lewis lung adenocarcinoma by injecting 0.4 mg/kg dose of compound intraperitoneally and average tumor volume was calculated.; type: functional; conditions: route intraperitoneal; in short: as §2
[11] = tested on: Mus musculus; assay: (§3) Anti cancer activity was tested on day10, in mice bearing Lewis lung adenocarcinoma by injecting 0.4 mg/kg dose of compound intraperitoneally and average weight change was reported.; type: functional; conditions: route intraperitoneal; in short: as §2
[12] = tested on: Mus musculus; assay: Anti cancer activity was tested on day 14, in mice bearing Lewis lung adenocarcinoma by injecting 0.4 mg/kg dose of compound intraperitoneally and a. average […] was reported.; type: functional; conditions: route intraperitoneal; in short: as §2
[13] = tested on: Mus musculus; assay: Anti cancer activity was tested on day 14, in mice bearing Lewis lung adenocarcinoma by injecting 0.8 mg/kg dose of compound intraperitoneally and average tumor volume was calculated.; type: functional; conditions: route intraperitoneal; in short: as §2
[14] = tested on: Mus musculus; assay: as §3; type: functional; conditions: route intraperitoneal; remark: listed apart in the source
In short: (§4)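 Lewis lung carcinoma was implanted subcutaneously in BDF₁ mice at 4 × 10⁶ cells. Starting day 3, drug in DMSO was given ip once daily for 5 days; untreated controls received DMSO alone. Groups were four control mice and three mice per dose. Body weight change and average tumor volume (T/C) were recorded on days 7, 10 and 14 after treatment began.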

[15] = tested on: Mus musculus; assay: Anti cancer activity was tested on day 7, in mice bearing Lewis lung adenocarcinoma by injecting 2.0 mg/kg dose of compound intraperitoneally and average tumor volume was calculated.; type: functional; conditions: route intraperitoneal; in short: as §4
[16] = tested on: Mus musculus; assay: Anti cancer activity was tested on day 7, in mice bearing Lewis lung adenocarcinoma by injecting 2.0 mg/kg dose of compound intraperitoneally and average weight change was reported.; type: functional; conditions: route intraperitoneal; in short: as §4
[17] = tested on: Mus musculus; assay: Anti cancer activity was tested on day 14, in mice bearing Lewis lung adenocarcinoma by injecting 0.4 mg/kg dose of compound intraperitoneally and average […] was reported.; type: functional; conditions: route intraperitoneal; in short: as §4

Structure (SMILES) | IC50 [1] [µM] | IC50 [2] [µM] | Tumor volume treated/control ratio (T/C) [3] | IC50 [4] [µM] | IC50 [5] [µM] | Average weight change [6] [g] | IC50 [7] [µM] | Average tumor volume [8] [T/C] | Average weight change [9] [g] | Average tumor volume [10] [T/C] | Average weight change [11] [mg/kg] | Average tumor volume [12] [T/C] | Average weight change [12] [mg/kg] | Average tumor volume [13] [T/C] | Average weight change [14] [g] | Average tumor volume [15] [T/C] | Average weight change [16] [g] | Average tumor volume [17] [T/C] | Average weight change [17] [g]
NC(=O)OCc1cc2c(c3c1CCC3)C(=O)c1ccccc1C2=O | 123 |  |  |  |  |  |  |  |  |  |  |  |  |  |  |  |  |  | 
CNC(=O)OCc1cc2c(c3c1C1NC1C3)C(=O)c1ccccc1C2=O (configuration not stated) | 6.03 | 23.9 | 1.011 T/C and 0.529 T/C | 3.6 | 10.4 | -0.4 | 19.9 | 0.205 | 0.5 | 0.303 | -0.2 | 0.529 | 2 | 0.496 |  |  |  |  | 
CNC(=O)OCc1cc2c(c3c1CCC3)C(=O)c1ccccc1C2=O | 274 |  |  |  |  |  |  |  |  |  |  |  |  |  |  |  |  |  | 
CO[C@@]12[C@H](COC(N)=O)C3=C(C(=O)C(C)=C(N)C3=O)N1C[C@@H]1N[C@@H]12 [MITOMYCIN] | 0.05 | 0.328 | 0.49 T/C and 0.356 T/C | 0.11 | 0.082 | -1.8 | 0.993 | 0.363 | 0.2 | 0.411 |  |  |  | 0.437 | -1.2 | 0.169 | -2.7 | 0.515 | 0.6
